NPY-Y1 PAM-ag: potentiators or agonists of human neuropeptide Y receptor Y1. activation, % at 3.6 µM. P25929. NPY-Y1 expressing cells, potentiator/agonist activation. 220,000 tested, 0.37% active; in the data active means activation above about 33%, passing the limit was not always enough;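 further: cells stimulated with NPY at EC10 then isoproterenol at EC100; 0% = low agonist plus stimulus and 100% = saturating agonist plus stimulus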
NPY-Y2 antag: NPY-Y2 (human) receptor antagonism; 140,000 tested, 0.99% active; inhibition, % at 2.7 µM; NPY-Y2 expressing cells, antagonist mode; P49146; in the data active means inhibition above about 17%;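 further: 0% = vehicle with agonist challenge and 100% = reference antagonist with challenge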
Target sequence (P49146 whole entry, looked up): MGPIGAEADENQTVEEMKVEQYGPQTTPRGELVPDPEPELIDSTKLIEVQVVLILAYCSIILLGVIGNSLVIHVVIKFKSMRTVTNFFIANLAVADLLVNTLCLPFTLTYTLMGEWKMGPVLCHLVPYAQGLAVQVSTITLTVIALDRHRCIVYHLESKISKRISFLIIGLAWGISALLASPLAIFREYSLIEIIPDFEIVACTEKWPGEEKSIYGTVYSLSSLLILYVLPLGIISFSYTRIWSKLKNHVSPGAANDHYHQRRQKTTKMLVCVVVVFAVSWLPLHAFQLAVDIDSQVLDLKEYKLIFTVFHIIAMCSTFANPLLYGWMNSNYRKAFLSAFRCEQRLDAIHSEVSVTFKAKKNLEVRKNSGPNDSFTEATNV
NPY-Y1 antag: antagonists of human neuropeptide Y receptor Y1. P25929. HEK293-CNG Y1 cells, membrane potential fluorescence; NPY at EC95, then isoproterenol. inhibition, % at 3.6 µM. 200,000 tested, 1% active. AID 1040;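 active means inhibition above the campaign mean inhibition of all tested compounds plus 3 SD, cut at about 20% in these data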;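 further: 0% = DMSO wells given NPY plus isoproterenol and 100% = isoproterenol alone without NPY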
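Assay system: HEK293 Y1/CNG channel cell line; Doses: single compound dose of 3.6 µM, 0.4% DMSO; Timing: dye 3 h, compound 60 min room temperature, stimulation 45 min; Technique: Membrane-potential fluorescent dye readout; Measure: % inhibition of NPY effect.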
NPY-Y2 PAM-ag: human NPY-Y2 potentiation or agonism, primary screen; cells expressing NPY-Y2, potentiator/agonist read-out; 220,000 tested, 0.45% active; activation, % at 3.6 µM; P49146; in the data active means activation above about 27%;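 further: cells stimulated with NPY near EC25 plus isoproterenol at EC100; 0% = vehicle plus submaximal agonist and 100% = vehicle plus saturating agonist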
Active calls of the source: *; . = no result given. The list is not random: actives were taken first. Their share in the collection is about 1.8%.

SMILES	NPY-Y1 PAM-ag	NPY-Y2 antag	NPY-Y1 antag	NPY-Y2 PAM-ag
CSc1ccccc1NC(=O)COC(=O)c1ccc(O)cc1	-15	.	5	3
CN(C)c1ccc(NC(=O)c2sc(SCC(=O)Nc3ccc(Br)cc3)nc2N)cc1	-2	0	-3	13
COc1ccc(C(=O)Nc2cccc3cccnc23)cc1OC	-29	3	8	-1
COc1cc(CNCCCN2CCOCC2)c(Br)cc1OCC(=O)Nc1ccccc1C	-11	.	11	0
O=C(NCC(=O)N(Cc1ccco1)C(C(=O)NC1CCCC1)c1ccncc1)c1cccs1 (stereo unspecified)	4	3	3	6
COc1ccc(N2CCN(c3oc(COc4ccc(Cl)cc4)nc3C#N)CC2)cc1	-40	24*	49*	-8
Cc1ccc(NC(=O)C(NC2CCCC2)c2ccccc2)cc1Cl (stereo unspecified)	6	.	11	-23
O=C(COc1ccc2ccccc2c1)NCCNC(=O)COc1ccc2ccccc2c1	-2	4	6	2
N#CCSc1nc2c(sc(=S)n2Cc2ccco2)c(=O)n1-c1ccc(F)cc1	-44	20*	24*	-22
COc1ccc2c(OC)cc(=O)n(C)c2c1	-4	0	4	6
NC(=O)CN(c1ccc(Cl)cc1)S(=O)(=O)c1ccccc1	-21	3	3	-4
CCN(CC)S(=O)(=O)c1cccc(-n2c(O)c(C=Nc3ccccc3C(=O)O)c3ccccc3c2=O)c1	48*	.	.	74*
CNNC(=S)Nc1cccc(C(F)(F)F)c1	-10	.	.	12
CCC(CC)C1C(C#N)=C(N)Oc2n[nH]c(-c3ccccc3)c21 (stereo unspecified)	49*	0	-16	38*
CC(C)CN(C(=O)CSc1nncn1-c1ccccc1)c1c(N)n(CC(C)C)c(=O)[nH]c1=O	-4	.	-3	4
Fc1ccc(-c2nnn(Cc3nc4ccccc4s3)n2)cc1	-43	11	7	-21
Cc1cc(S(=O)(=O)NCC(C)C)ccc1OCC(=O)NCc1ccccn1	-26	2	0	-6
COc1ccc(CNCCC(c2ccccc2)c2ccc3c(c2)OCO3)cc1 (stereo unspecified)	6	17*	34*	-3
COc1cc(OC)cc(-c2n[nH]c(=S)n2-c2ccc3c(c2)OCO3)c1	-16	1	-1	-3
Cc1cccc(C)c1NC(=O)NCCCN1CCN(c2ccccc2)CC1	-25	.	2	-14
COc1ccccc1-c1ccc(SCc2ccc(C)cc2)nn1	-25	.	21*	-22
CC(C)(C)OC(=O)COc1cc(OCC(=O)OC(C)(C)C)c2c(=O)cc(-c3ccccc3)oc2c1	-31	33*	46*	-30
Cc1cccc(-c2nc3ccccc3c(=O)n2NC(=O)/C=C/c2ccc([N+](=O)[O-])cc2)c1	-90	105*	80*	-20
COc1ccc(C(=O)NN(C)c2nc(C(F)(F)F)nc3ccccc23)cc1	-16	.	21*	-19
Cc1ccccc1/C=N/NC(=O)Cn1cnc([N+](=O)[O-])n1	111*	1	7	11
SMILES	NPY-Y1 PAM-ag	NPY-Y2 antag	NPY-Y1 antag	NPY-Y2 PAM-ag
Cn1ncc(C#N)c1/N=C/N(Cc1ccccc1)Cc1ccccc1	-70	26*	22*	-32
COC(=O)Nc1ccc(S(=O)(=O)Nc2ccc(C)cc2)cc1	21	-4	0	14
COc1ccc(-c2nc(-n3c(C)c(C(C)=O)c(C(C)=O)c3C)sc2C)cc1OC	-10	4	8	-19
O=C(CC1C(=O)NCCN1C(=O)Nc1ccc(C(F)(F)F)cc1)Nc1ccc(F)cc1 (stereo unspecified)	69*	.	.	41*
CC(C)NCC(O)COC1C2CC3CC(C2)CC1C3 (stereo unspecified)	48*	.	-9	32*
Oc1cccc(NC(=S)Nc2cccnc2)c1	62*	1	6	60*
Cc1ccccc1Nc1c(-c2cccnc2)nc2cccc(C)n12	39*	.	-2	29*
O=C(CSc1nnnn1-c1ccccc1)N1CCc2ccccc2C1	-11	3	4	-13
COc1ccc(-c2noc(COc3ccc4c(c3)OCO4)n2)cc1	-8	16	11	0
CCOC(=O)Cn1c(=O)oc2cc(S(=O)(=O)NC3CCCc4ccccc43)ccc21 (stereo unspecified)	63*	0	-12	37*
C=CCN1C(=Nc2cccnc2)SCC1(O)c1ccc(C)cc1 (stereo unspecified)	-5	21*	20	31
CCC(=O)N(Cc1c(C)nn(-c2ccccc2)c1Cl)c1ccc(Cl)cc1	-14	19*	29*	-11
COc1c(Cl)cc(Cl)cc1C(=O)Nc1ccccc1N1CCN(C(C)=O)CC1	-8	2	9	4
COC(=O)c1cc2c(ccn2-c2ccc(F)cc2)n1C(C)C	-9	21*	35*	-2
Cc1cc2c(OCC(O)CNC3CCCCC3)cccc2[nH]1 (stereo unspecified)	110*	.	-11	103*
COCCCNC(NC(=O)c1ccc(Br)cc1)C(Cl)(Cl)Cl (stereo unspecified)	59*	1	-9	66*
COc1cccc(CNCCc2c[nH]c3ccccc23)c1OCc1ccccc1	-51	24*	50*	-15
CC(CCc1ccccc1)NC(=O)/C=C/c1ccc(Cl)cc1 (stereo unspecified)	-47	21*	32*	-21
CCCCOc1ccc(Br)cc1/C(C)=N/NC1=NCCN1	-60	50*	50*	-15
N#Cc1nc(COc2ccc(Br)cc2)oc1N1CCCCCC1	-19	17	11	-19
COc1cc(/C=C2/NC(=O)N(Cc3ccccc3F)C2=O)cc(OC)c1O	0	.	-3	-10
c1coc(Cn2c(-c3ccco3)nc3ccccc32)c1	-20	8	-7	5
c1cc2ccc3ccc(CN4CCOCC4)c4ccc(c1)c2c34	-20	3	8	-1
O=C(NC1CCCC1)C(c1cccs1)N(CC1CCCO1)C(=O)Cc1cccs1 (stereo unspecified)	-14	18*	26*	-14
O=c1ccc(/C=C/c2ccccc2)nn1Cc1ccc(F)cc1	-10	.	9	-8
SMILES	NPY-Y1 PAM-ag	NPY-Y2 antag	NPY-Y1 antag	NPY-Y2 PAM-ag
CCCCC1CCC(C(=O)N2CCOCC2)CC1 (stereo unspecified)	15	1	2	12
CCOC(=O)c1cnc(-n2nc(C)cc2C)nc1NC1CCCCC1	-146	20*	31*	1
Cc1ccc2c(c1)c1c(n2CC(O)CNC(C)(C)C)CCCC1 (stereo unspecified)	27	2	-9	41*
O=c1cc(NCCCO)c2ccccc2o1	110*	1	10	72*
Cc1cc(-c2onc(C)c2C(=O)Nc2ccc(C(F)(F)F)cc2)no1	1	.	.	-15
CC(=O)c1cc(CC(=O)N2CCc3c([nH]c4ccccc34)C2c2ccccn2)cs1 (stereo unspecified)	5	.	22*	2

Screens (PubChem BioAssay)
